Calls of active or inactive are those of the source. The calls are words filed in the database; no cut-off is given here.
Legend:
[1] = biological target: 5-hydroxytryptamine receptor 2A (Rattus norvegicus, UniProt P14842); experiment: Displacement of [3H]ketanserin from 5HT2A in rat brain cerebral cortex; assay type: tissue-based
Summary of the method: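 Rat cerebral cortex membranes in 50 mM Tris-HCl pH 7.7 were incubated 20 min at 37 °C with 0.6 nM [3H]-ketanserin and compound at 10^-10–10^-4 M. Mianserin served as displacer. Filtration through GF/B, scintillation counting, in duplicate, with iterative curve fitting.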

Mus musculus [2] = experiment: Anxiolytic-like activity in Swiss albino mouse assessed as number of punished crossing at 10 mg/kg, ip after 60 mins by four-plate test (RVb = 3.8 +/- 0.2); assay type: functional; conditions: route intraperitoneal
Mus musculus [3] = experiment: Anxiolytic-like activity in Swiss albino mouse assessed as number of punished crossing at 20 mg/kg, ip after 60 mins by four-plate test (RVb = 3.8 +/- 0.2); assay type: functional; conditions: route intraperitoneal
[4] = biological target: T1, 5-hydroxytryptamine receptor 1A (Rattus norvegicus) (UniProt P19327); experiment: Antagonist activity at presynaptic 5HT1A receptor in rat brain cerebral cortex at 20 ug/ml; assay type: functional, tissue-based; conditions: filed as antagonist
T1 sequence (whole entry): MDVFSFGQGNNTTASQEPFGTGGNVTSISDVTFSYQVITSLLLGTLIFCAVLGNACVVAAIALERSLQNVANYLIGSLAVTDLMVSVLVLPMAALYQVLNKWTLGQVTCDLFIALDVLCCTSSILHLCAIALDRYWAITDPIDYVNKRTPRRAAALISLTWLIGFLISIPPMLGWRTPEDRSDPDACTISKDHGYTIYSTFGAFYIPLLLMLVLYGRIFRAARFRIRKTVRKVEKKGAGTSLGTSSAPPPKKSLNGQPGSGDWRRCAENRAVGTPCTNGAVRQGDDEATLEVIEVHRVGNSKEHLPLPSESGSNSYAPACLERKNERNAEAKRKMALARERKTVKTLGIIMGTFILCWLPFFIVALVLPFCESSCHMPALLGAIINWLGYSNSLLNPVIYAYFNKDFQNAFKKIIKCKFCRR

Mus musculus [5] = experiment: Anxiolytic-like activity in Swiss albino mouse assessed as number of punished crossing at 30 mg/kg, ip after 60 mins by four-plate test (RVb = 3.8 +/- 0.2); assay type: functional; conditions: route intraperitoneal
[6] = biological target: T1, 5-hydroxytryptamine receptor 1A (Rattus norvegicus); experiment: Antagonist activity at postsynaptic 5HT1A receptor in rat brain cerebral cortex at 20 ug/ml; assay type: functional, tissue-based; conditions: filed as antagonist
[7] = biological target: T2, 5-hydroxytryptamine receptor 1A (Rattus norvegicus, UniProt P19327); experiment: Displacement of [3H]8OH-DPAT from 5HT1A in rat brain cerebral cortex; assay type: tissue-based
T2 sequence (P19327 whole entry): T1 sequence (whole entry)
Summary of the method: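 Rat cerebral cortex membranes (9 mg wet weight) in 50 mM Tris-HCl pH 7.7 with pargyline, CaCl2 and 0.1% ascorbic acid. Incubated 15 min at 37 °C with 1 nM [3H]-8-OH-DPAT and compound at 10^-10–10^-4 M. Nonspecific binding defined with serotonin. GF/B filtration and scintillation counting, in duplicate, with iterative curve fitting.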

D(2) dopamine receptor = D(2) dopamine receptor (Rattus norvegicus, UniProt P61169); experiment: Displacement of [3H]spiperone from dopamine D2 receptor in rat brain striatum
[8] = biological target: 5-hydroxytryptamine receptor 2A (Rattus norvegicus) (UniProt P14842); experiment: Antagonist activity at postsynaptic 5HT2A receptor in rat brain cerebral cortex at 20 ug/ml; assay type: functional, tissue-based; conditions: filed as antagonist
[9] = biological target: T1, 5-hydroxytryptamine receptor 1A (Rattus norvegicus); experiment: Agonist activity at presynaptic 5HT1A receptor in rat brain cerebral cortex at 20 ug/ml; assay type: functional, tissue-based; conditions: filed as agonist
Mus musculus [10] = experiment: […] in Swiss albino mouse assessed as number of […] crossing of the light beam during 6 mins at 20 mg/kg, ip measured after 30 mins postdose […] (RVb = 107.1 +/- 8.5); assay type: functional; conditions: route intraperitoneal
[11] = biological target: T1, 5-hydroxytryptamine receptor 1A (Rattus norvegicus); experiment: Agonist activity at postsynaptic 5HT1A receptor in rat brain cerebral cortex at 20 ug/ml; assay type: functional, tissue-based
Mus musculus [12] = experiment: […] in Swiss albino mouse assessed as number of […] crossing of the light beam during 30 mins at 20 mg/kg, ip measured after 30 mins postdose […] (RVb = 249.2 +/- 21); assay type: functional; conditions: route intraperitoneal
Mus musculus [13] = experiment: […] in Swiss albino mouse assessed as number of […] crossing of the light beam during 30 mins at 10 mg/kg, ip measured after 30 mins postdose […] (RVb = 249.2 +/- 21); assay type: functional; conditions: route intraperitoneal
Mus musculus [14] = experiment: Anxiolytic-like activity in Swiss albino mouse assessed as number of punished crossing of the light beam during 6 mins at 10 mg/kg, ip measured after 30 mins postdose (RVb = 107.1 +/- 8.5); conditions: route intraperitoneal
Mus musculus [15] = experiment: Antidepressant-like activity in Swiss mouse assessed as immobilization time at 5 mg/kg, ip after 30 mins by forced swim test (RVb = 181.4 +/- 4.9 s); assay type: functional; conditions: route intraperitoneal
Mus musculus [16] = experiment: Anxiolytic-like activity in Swiss albino mouse assessed as number of punished crossing at 5 mg/kg, ip after 30 mins by four-plate test (RVb = 3.8 +/- 0.2); conditions: route intraperitoneal
Mus musculus [17] = experiment: Antidepressant-like activity in Swiss mouse assessed as immobilization time at 20 mg/kg, ip after 30 mins by forced swim test (RVb = 181.4 +/- 4.9 s); assay type: functional; conditions: route intraperitoneal
Mus musculus [18] = experiment: Antidepressant-like activity in Swiss mouse assessed as immobilization time at 10 mg/kg, ip after 30 mins by forced swim test (RVb = 181.4 +/- 4.9 s); assay type: functional; conditions: route intraperitoneal
Mus musculus [19] = experiment: Anxiolytic-like activity in Swiss albino mouse assessed as number of punished crossing at 30 mg/kg, ip after 60 mins by four-plate test (RVb = 4.2 +/- 0.4); assay type: functional; conditions: route intraperitoneal
Mus musculus [20] = experiment: Anxiolytic-like activity in Swiss albino mouse assessed as number of punished crossing at 10 mg/kg, ip after 60 mins by four-plate test (RVb = 4.2 +/- 0.4); assay type: functional; conditions: route intraperitoneal
Mus musculus [21] = experiment: Anxiolytic-like activity in Swiss albino mouse assessed as number of punished crossing at 20 mg/kg, ip after 60 mins by four-plate test (RVb = 4.2 +/- 0.4); assay type: functional; conditions: route intraperitoneal
[22] = Agonist activity at presynaptic 5HT1A receptor in brain cerebral cortex at 20 ug/ml
Mus musculus [23] = experiment: […] in Swiss albino mouse assessed as number of […] crossing of the light beam during 30 mins at 20 mg/kg, ip measured after 30 mins postdose […] (RVb = 210.7 +/- 17.7); assay type: functional; conditions: route intraperitoneal
Mus musculus [24] = experiment: […] in Swiss albino mouse assessed as number of […] crossing of the light beam at 20 mg/kg, ip measured after 30 mins postdose […] (RVb = 94.8 +/- 4.1); conditions: route intraperitoneal
Mus musculus [25] = experiment: […] in Swiss albino mouse assessed as number of […] crossing of the light beam during 6 mins at 10 mg/kg, ip measured after 30 mins postdose […] (RVb = 94.8 +/- 4.1); assay type: functional; conditions: route intraperitoneal
Mus musculus [26] = experiment: […] in Swiss albino mouse assessed as number of […] crossing of the light beam during 30 mins at 10 mg/kg, ip measured after 30 mins postdose […] (RVb = 210.7 +/- 17.7); assay type: functional; conditions: route intraperitoneal
Mus musculus [27] = experiment: Antidepressant-like activity in Swiss mouse assessed as immobilization time at 20 mg/kg, ip after 30 mins by forced swim test (RVb = 167.1 +/- 6.7 s); assay type: functional; conditions: route intraperitoneal
Mus musculus [28] = experiment: Antidepressant-like activity in Swiss mouse assessed as immobilization time at 10 mg/kg, ip after 30 mins by forced swim test (RVb = 167.1 +/- 6.7 s); assay type: functional; conditions: route intraperitoneal

Chain of D(2) dopamine receptor (P61169 whole entry): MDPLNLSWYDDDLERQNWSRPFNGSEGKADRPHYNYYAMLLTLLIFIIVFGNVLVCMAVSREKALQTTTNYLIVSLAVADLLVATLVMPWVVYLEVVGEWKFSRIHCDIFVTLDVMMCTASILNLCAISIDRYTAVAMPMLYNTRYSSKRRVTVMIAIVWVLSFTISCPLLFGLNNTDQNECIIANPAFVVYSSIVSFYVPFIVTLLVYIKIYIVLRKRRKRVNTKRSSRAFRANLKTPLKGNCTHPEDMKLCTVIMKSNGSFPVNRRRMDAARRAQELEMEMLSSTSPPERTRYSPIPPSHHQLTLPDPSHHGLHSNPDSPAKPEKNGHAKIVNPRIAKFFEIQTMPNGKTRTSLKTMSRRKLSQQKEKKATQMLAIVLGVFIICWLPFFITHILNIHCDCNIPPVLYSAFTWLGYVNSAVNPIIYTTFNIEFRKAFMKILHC
Chain of 5-hydroxytryptamine receptor 2A (P14842 whole entry): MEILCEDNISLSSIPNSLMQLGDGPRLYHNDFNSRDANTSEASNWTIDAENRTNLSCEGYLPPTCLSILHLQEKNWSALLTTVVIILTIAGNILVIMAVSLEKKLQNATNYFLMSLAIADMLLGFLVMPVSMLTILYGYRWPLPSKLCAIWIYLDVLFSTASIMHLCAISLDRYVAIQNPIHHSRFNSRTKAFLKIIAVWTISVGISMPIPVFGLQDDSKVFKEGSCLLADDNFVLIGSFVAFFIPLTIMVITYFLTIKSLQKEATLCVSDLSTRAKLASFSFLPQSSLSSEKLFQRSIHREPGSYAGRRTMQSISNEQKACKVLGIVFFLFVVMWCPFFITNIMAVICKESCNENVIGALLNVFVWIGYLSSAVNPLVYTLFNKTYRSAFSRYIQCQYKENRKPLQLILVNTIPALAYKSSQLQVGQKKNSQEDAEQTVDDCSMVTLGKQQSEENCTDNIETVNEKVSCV
Chain of 5-hydroxytryptamine receptor 2A (Rattus norvegicus) (P14842 whole entry): as above

SMILES	Ki [1]	Activity [6]	Ki [7]	Ki (D(2) dopamine receptor)	Activity [8]	Activity [9]	other results
COc1ccccc1N1CCN(CCCN2C(=O)NC3(CCc4ccccc43)C2=O)CC1 (racemic)	653 nM	Antagonist	49 nM	–	–	Agonist	–
COc1ccccc1N1CCN(CCCN2C(=O)NC(C)(c3ccccc3)C2=O)CC1 (racemic)	730 nM	–	47 nM	–	–	Agonist	Activity [11]: inactive
CC1(c2ccccc2)NC(=O)N(CCCN2CCN(c3cccc(Cl)c3)CC2)C1=O (racemic)	312 nM	Antagonist	29 nM	3900 nM	–	–	Activity [22]: inactive
COc1ccccc1N1CCN(CCCN2C(=O)NC(c3ccccc3)(C3CC3)C2=O)CC1 (racemic)	710 nM	–	11 nM	–	–	Agonist	Activity [11]: inactive
CN(C)CCCN1c2ccccc2CCc2ccccc21 [IMIPRAMINE]	–	–	–	–	–	–	Activity (Mus musculus [23]): 141.6; Activity (Mus musculus [24]): 89.1; Activity (Mus musculus [25]): 94.4; Activity (Mus musculus [26]): 208.7; Time (Mus musculus [27]): 107.8 s; Time (Mus musculus [28]): 149.1 s

Further molecules by falling Ki [1], results first:

Ki [1]	Activity [6]	Ki [7]	Ki (D(2) dopamine receptor)	Activity [8]	Activity [9]	SMILES	other results
284 nM	–	23 nM	–	–	Agonist	COc1ccccc1N1CCN(CCCN2C(=O)NC3(CCCc4ccccc43)C2=O)CC1 (racemic)	Activity (Mus musculus [10]): 111.6; Activity ([11]; filed as agonist): Agonist; Activity (Mus musculus [2]): 5.9; Activity (Mus musculus [12]): 225.3; Activity (Mus musculus [3]): 4.4; Activity (Mus musculus [13]): 212.9; Activity (Mus musculus [14]): 110; Time (Mus musculus [15]): 161.2 s; Activity (Mus musculus [16]): 3.9; Time (Mus musculus [17]): 103.1 s; Time (Mus musculus [18]): 121.4 s
100 nM	–	67 nM	–	–	–	O=C1NC(c2ccccc2)(C2CC2)C(=O)N1CCCN1CCN(c2ccccc2)CC1 (racemic)	Activity [11]: inactive; Activity [22]: inactive
78 nM	Antagonist	13 nM	–	–	–	O=C1NC(c2ccccc2)(C2CC2)C(=O)N1CCCN1CCN(c2cccc(Cl)c2)CC1 (racemic)	Activity (Mus musculus [2]): 3.8; Activity (Mus musculus [3]): 3.9; Activity [4]: Antagonist; Activity (Mus musculus [5]): 3.7
69 nM	–	457 nM	–	–	–	CC1(c2ccccc2)NC(=O)N(CCCN2CCN(c3ccccc3)CC2)C1=O (racemic)	–
53 nM	Antagonist	38 nM	6200 nM	Antagonist	Agonist	O=C1NC2(CCc3ccccc32)C(=O)N1CCCN1CCN(c2cccc(Cl)c2)CC1 (racemic)	Activity (Mus musculus [19]): 4.2; Activity (Mus musculus [20]): 4; Activity (Mus musculus [21]): 4.2
35 nM	–	350 nM	1800 nM	Antagonist	–	O=C1NC2(CCCc3ccccc32)C(=O)N1CCCN1CCN(c2cccc(Cl)c2)CC1 (racemic)	–
30 nM	–	98 nM	15600 nM	Antagonist	–	O=C1NC2(CCc3ccccc32)C(=O)N1CCCN1CCN(c2ccccc2)CC1 (racemic)	–
25 nM	–	88 nM	675 nM	Antagonist	–	O=C1NC2(CCCc3ccccc32)C(=O)N1CCCN1CCN(c2ccccc2)CC1 (racemic)	–
